Compound activity (PubChem BioAssay)
This is a sample that favours compounds with a hit; in the whole collection about 4.8% have one here.
CSC inhib: cancer stem cell inhibition; cancer stem cell-like cells viability, luminescence; inhibition, % at 7.5 µM; 300,000 tested, 1.1% active; in the data active = inhibition above about 75%; tested in HMLE shEcad cells
Efflux pump inh: blocks antifungal efflux pumps in multiplex yeast assay; S. cerevisiae Candida pump triplex, Nile Red efflux; inhibition, % at 10 µM; 330,000 tested, 0.44% active; AID 485275;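 active = plate passing quality check with inhibition over a set limit, or well fluorescence over plate mean plus 4 SD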;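 also: Nile Red retained in pooled yeast measured as flow cytometry median fluorescence; 0% = buffer negative control and 100% = Enniatin B positive control; higher means more Nile Red kept so more efflux inhibition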
T cruzi inh: blocks replication of Trypanosoma cruzi; inhibition, % (test concentration not listed); 300,000 tested, 1.4% active; T. cruzi beta-gal in NIH3T3, luminescence, 90 h; AID 1885;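 active = mean inhibition across valid replicates above about 55%, limit read from the data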;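 also: signal also drops with host cell toxicity which is not excluded here; 0% = plate median of DMSO wells and 100% = zero luminescence signal; higher percent means less beta-gal luminescence so fewer parasites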
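Assay system: NIH/3T3 host cells with β-galactosidase reporter T. cruzi; input: 5,000 host fibroblasts per well; compound: single 50 nL compound addition per well in DMSO; timing: ≥90 h infection period, 3 h prior cell attachment; measured by: GalScreen β-gal luminescence, detergent lysis, 60 min; evaluation: percent inhibition of parasite-derived β-gal signal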
WT yeast gro inh: growth inhibition of WT yeast, mitochondrial fusion screen | mitochondrial fusion phenotypic screen, WT strain | inhibition, % at 10 µM | 190,000 tested, 2.1% active | AID 1362; in the data active = inhibition above about 58%; tested in S. cerevisiae
SUMO Mot1 rescue: blocks SUMOylation pathway, rescuing yeast Mot1-301 growth | S. cerevisiae Mot1-301 growth rescue, ATP luminescence, 38.5C; percent above DMSO median, 100 means doubled | growth rescue, % at 18.8 µM | 320,000 tested, 1% active | AID 2716;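 active = every valid replicate shows activation above 250% relative to neutral control wells; inactive = the rest, any valid replicate at or below 250%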;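 also: OY570 slx delta 5 strain wells were the positive control but not used for scaling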
Beta apoptosis: beta cell apoptosis inhibition. INS-1E cytokine-induced death, ATP luminescence, 48 h; percent of positive-control rescue, neutral wells zero. protection from apoptosis, % (no concentration beside the values). 300,000 tested, 0.8% active. AID 435005;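 active = Every replicate reaches about 75%, or at least half do and their mean reaches it too, limit read from the data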;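 also: 0% = cytokine-treated negative control wells and 100% = positive control rescue; higher means more ATP so stronger rescue from cytokine killing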
* = called active by the depositor; ? = inconclusive; . = no result shown.

SMILES	CSC inhib	Efflux pump inh	T cruzi inh	WT yeast gro inh	SUMO Mot1 rescue	Beta apoptosis
Cc1noc(C)c1C(=O)N(C)CC(=O)Nc1ccc(F)c(F)c1F	-4	0	2	.	20	-2
Cc1ccc(CC2SC(=Nc3ccccc3)N(c3ccccc3)C2=O)cc1 (stereo unspecified)	23	0	7	61*	5	5
CCN(CC)CCSc1nc(O)c(-c2ccccc2)c(=O)n1-c1ccccc1	-10	0	-2	-1	-2	-2
COc1cccc(N2C(=NC(=O)CCc3ccccc3)SC3CS(=O)(=O)CC32)c1 (stereo unspecified)	-6	0	-2	.	-14	-4
CC(=O)Nc1cc([N+](=O)[O-])ccc1N1CCOCC1	-4	0	0	9	.	-3
COc1cccc2[nH]c3c(N4CC(C)CC(C)C4)ncnc3c12 (stereo unspecified)	.	.	57*	34	.	.
COc1ccc2sc(-c3ccc(SC)cc3)c(C#CCO)c2c1	83*	0	.	.	18	16
Fc1ccc(CCNC(=S)Nc2ccc(F)c(Cl)c2)cc1	46	0	14	77*	18	-4
c1ccc(CC2CCN(Cc3ccccn3)CC2)cc1	-3	0	-8	10	343*	-3
COc1ccc(NC(=O)c2cc(S(=O)(=O)NCC3COc4ccccc4O3)ccc2F)cc1 (stereo unspecified)	-1	0	-33	19	-7	-8
CCOC(=O)c1sc2ncnc(N3CCN(C)CC3)c2c1C	-45	0	53	-4	10	-5
CC(=O)c1ccc(N2CCN(C(=O)c3ccc(Cn4c(=S)[nH]c5ccc(N6CCOCC6)cc5c4=O)cc3)CC2)cc1	33	0	70*	-7	2	3
CCOc1cc2c(cc1OCC)CN(CC(=O)Nc1ccccc1C(=O)NC1CC1)CC2	.	0	.	.	9	-4
Cc1ccc(S(=O)(=O)N2CCN(C(=O)c3cc4c(s3)CCCC4)CC2)c(C)c1	.	0	.	.	7	1
CCCCCCOc1ccc(/C(C)=N/NC2=NCCN2)cc1[N+](=O)[O-]	?	0	66*	65	4	57
Cc1ccc2nc(-c3cccc(NS(C)(=O)=O)c3)cc(-c3ccccc3)c2c1	115*	-1	19	94*	6	-3
COc1ccc(Br)cc1CNC(=O)CCNC(=O)Cn1ccc2ccccc2c1=O	-4	0	3	-4	-5	-6
Cc1cccc(C)c1NC(=O)CNCC(=O)N(C)C	-4	0	-17	-18	-3	-2
O=C(COC(=O)C1(c2ccccc2F)CCCC1)NC1CCS(=O)(=O)C1 (stereo unspecified)	-2	0	4	-5	298*	-1
O=C(N/N=C/c1cc(Cl)cc(Cl)c1O)c1ccncc1	9	0	?	.	95	51
Cc1[nH]c(N=Nc2ccccc2)nc1N=Nc1ccccc1	105*	0	65*	.	68	100*
CSc1nc(Sc2cccc(Cl)c2)c2ccccc2n1	-4	0	6	59*	.	-7
O=C(/C=C/c1c(F)cccc1Cl)c1ccc(O)cc1	67*	0	-10	.	59	4
Cc1cc(OCCCCn2ccnc2)cc(C)c1Cl	-14	0	69*	76*	21	4
O=C(NCc1ccncc1)Nc1cccc(Cl)c1	-13	0	-6	7	119	-7
SMILES	CSC inhib	Efflux pump inh	T cruzi inh	WT yeast gro inh	SUMO Mot1 rescue	Beta apoptosis
CNC(=O)NCC12CC3CC(CC(C3)C1)C2	-4	0	4	-13	468	-10
O=C(Nc1ccc(Cl)c(Cl)c1)Nc1ccccc1O	93*	0	-12	.	22	6
CCOc1cc(N2CCOCC2)c(OCC)cc1NC(=O)CN1C(=O)NC(Cc2ccccc2)C1=O (stereo unspecified)	9	0	1	1	7	-2
CCN(CCO)C(=O)c1ccc2nc(Cc3cccc(Cl)c3)oc2c1	-8	0	-3	.	8	-5
COc1cc(NC(=S)NC2CC2)c(OC)cc1Cl	6	0	-5	7	160	-5
COc1cccc(NC(=O)CN(C)C(=O)c2ccccc2OCC(=O)Nc2cccc(C(F)(F)F)c2)c1	-1	0	46	.	-20	3
CC(C)(C)c1ccc(/C=C/C(=O)c2ccc(NC3=NCCCS3)cc2)cc1	99*	1	58*	79	-1	45
O=S(=O)(c1ccccc1)N1N=C(c2ccccc2)CC1c1ccccc1 (stereo unspecified)	8	0	.	80*	-6	3
CC1CC(C)CN(C(=O)CN2C(=O)NC(c3ccccc3)(c3ccccc3)C2=O)C1 (stereo unspecified)	-11	0	.	.	33	-7
CCOC(=O)c1sc(NC(=O)Nc2cccc(Cl)c2)cc1C	-5	0	52	67*	17	101*
Cc1ccc(NC(=S)Nc2cccc3cnccc23)c(C)c1	35	0	-10	69*	2	17
CCN1CCN(CC(=O)Nc2ccc(Cl)c(S(=O)(=O)N(C)C)c2)CC1	-16	0	2	-40	-14	-7
O=C(N/N=C/c1sc(N2CCOCC2)nc1-c1ccccc1)c1ccc(O)cc1	-3	0	-6	-9	33	13
Cc1ccc(C)c(-c2cc(C(=O)Nc3nccs3)c3ccccc3n2)c1	.	1	18	61*	6	7
Cc1ccc(CON=C2CCN(c3ncc(C(F)(F)F)cc3Cl)CC2)cc1	17	0	25	41	-9	3
O=Cc1cccc2ccc3cccc(C(=O)O)c3c12	-7	0	-9	.	3	-3
CCOc1ccc(NS(=O)(=O)c2ccc(NC(=S)NC(=O)CC(C)C)cc2)cc1	20	0	8	79*	-14	-4
Cc1cccnc1NC(=O)c1csnn1	-14	0	1	.	7	3
C=CCn1c(=O)c(C(=O)Nc2ccccc2S(N)(=O)=O)c(O)c2ccccc21	7	1	-14	3	7	1
CCOC(=O)C1=C(C)N=c2s/c(=C\c3ccc(OCC(=O)O)cc3)c(=O)n2C1c1ccccc1 (stereo unspecified)	-20	0	-8	.	186	-2
Cc1ccc(-c2cc(-c3ccccc3)c3c(N)c(S(C)(=O)=O)sc3n2)cc1	.	0	38	5	3	2
CC1C/C(=N\NC(=S)NC(C)C)CC(C)(C)C1 (stereo unspecified)	12	0	-23	65*	10	-1
CN1C=C/C(=C\c2cc[n+](C)c3ccccc23)c2ccccc21	.	.	56*	69*	.	.
COc1ccc(NC(=O)c2cc(-c3ccccc3OC)on2)cc1	80*	0	-51	0	21	9
Cc1ccc(C(=O)Nc2nc(-c3ccccn3)cs2)cc1S(=O)(=O)N1CCOCC1	.	0	.	.	-3	90*
